# Measured values: ChEMBL document CHEMBL5247575 (J Med Chem, 2018)
# System: Klebsiella pneumoniae
# Assay: Synergistic antibacterial activity against Klebsiella pneumoniae 11978 producing OXA-48 assessed as cefepime MIC at 4 ug/ml by broth microdilution method
# Format: functional
# Settings: dose 4 µg/ml
# How it was run: (§1)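 Broth microdilution per CLSI guidelines, using custom frozen panels. […] Each partner drug was also tested alone. MICs were run in triplicate and the modal value is reported.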
row,Compound,MIC
1,NC(=O)[C@@H]1CC[C@@H]2CN1C(=O)N2OS(=O)(=O)[O-].[Na+] [AVIBACTAM SODIUM],0.25 µg/mL

# System: Escherichia coli
# Assay: Synergistic antibacterial activity against Escherichia coli DH10B transfected with pBC SK (-) PDC-3 assessed as cefepime MIC at 4 ug/ml by broth microdilution method
# Format: functional
# Settings: dose 4 µg/ml
# How it was run: as §1
row,Compound,MIC
1,NC(=O)[C@@H]1CC[C@@H]2CN1C(=O)N2OS(=O)(=O)[O-].[Na+] [AVIBACTAM SODIUM],≤ 0.12 µg/mL

# System: Acinetobacter baumannii
# Assay: Synergistic antibacterial activity against Acinetobacter baumannii PR363 producing OXA-23 assessed as cefepime MIC at 4 ug/ml by broth microdilution method
# Format: functional
# Settings: dose 4 µg/ml
row,Compound,MIC
1,NC(=O)[C@@H]1CC[C@@H]2CN1C(=O)N2OS(=O)(=O)[O-].[Na+] [AVIBACTAM SODIUM],> 16 µg/mL

# System: Acinetobacter baumannii
# Assay: Synergistic antibacterial activity against Acinetobacter baumannii PR319 producing OXA-23/24/40 assessed as meropenem MIC at 4 ug/ml by broth microdilution method
# Format: functional
# Settings: dose 4 µg/ml
row,Compound,MIC
1,NC(=O)[C@@H]1CC[C@@H]2CN1C(=O)N2OS(=O)(=O)[O-].[Na+] [AVIBACTAM SODIUM],> 16 µg/mL

# System: Pseudomonas aeruginosa
# Assay: Antibacterial activity against Pseudomonas aeruginosa CL232 by broth microdilution method
# Format: functional
# Settings: not given
row,Compound,MIC
1,NC(=O)[C@@H]1CC[C@@H]2CN1C(=O)N2OS(=O)(=O)[O-].[Na+] [AVIBACTAM SODIUM],> 16 µg/mL

# System: Klebsiella pneumoniae
# Assay: Synergistic antibacterial activity against Klebsiella pneumoniae 972/1910 producing KPC-3 assessed as meropenem MIC at 4 ug/ml by broth microdilution method
# Format: functional
# Settings: dose 4 µg/ml
row,Compound,MIC
1,NC(=O)[C@@H]1CC[C@@H]2CN1C(=O)N2OS(=O)(=O)[O-].[Na+] [AVIBACTAM SODIUM],≤ 0.12 µg/mL

# System: Escherichia coli
# Assay: Antibacterial activity against Escherichia coli DH10B transfected with pBR322-catI-KPC-2 by broth microdilution method
# Format: functional
# Settings: not given
row,Compound,MIC
1,NC(=O)[C@@H]1CC[C@@H]2CN1C(=O)N2OS(=O)(=O)[O-].[Na+] [AVIBACTAM SODIUM],> 16 µg/mL

# System: Klebsiella pneumoniae
# Assay: Synergistic antibacterial activity against Klebsiella pneumoniae CAV 1636 producing OXA-181 assessed as cefepime MIC at 4 ug/ml by broth microdilution method
# Format: functional
# Settings: dose 4 µg/ml
row,Compound,MIC
1,NC(=O)[C@@H]1CC[C@@H]2CN1C(=O)N2OS(=O)(=O)[O-].[Na+] [AVIBACTAM SODIUM],0.5 µg/mL

# System: Klebsiella pneumoniae
# Assay: Synergistic antibacterial activity against Klebsiella pneumoniae 11978 producing OXA-48 assessed as meropenem MIC at 4 ug/ml by broth microdilution method
# Format: functional
# Settings: dose 4 µg/ml
# How it was run: as §1
row,Compound,MIC
1,NC(=O)[C@@H]1CC[C@@H]2CN1C(=O)N2OS(=O)(=O)[O-].[Na+] [AVIBACTAM SODIUM],1 µg/mL

# System: Pseudomonas aeruginosa
# Assay: Synergistic antibacterial activity against Pseudomonas aeruginosa 839 assessed as meropenem MIC at 4 ug/ml by broth microdilution method
# Format: functional
# Settings: dose 4 µg/ml
row,Compound,MIC
1,NC(=O)[C@@H]1CC[C@@H]2CN1C(=O)N2OS(=O)(=O)[O-].[Na+] [AVIBACTAM SODIUM],1 µg/mL

# System: Bacteria
# Assay: Inhibition of bacteria ADC-7 assessed as half life using nitrocefin as substrate
# Settings: not given
row,Compound,T1/2
1,NC(=O)[C@@H]1CC[C@@H]2CN1C(=O)N2OS(=O)(=O)[O-].[Na+] [AVIBACTAM SODIUM],33 min

# System: Klebsiella pneumoniae
# Assay: Synergistic antibacterial activity against Klebsiella pneumoniae 440/1360 producing KPC-2 assessed as cefepime MIC at 4 ug/ml by broth microdilution method
# Format: functional
# Settings: dose 4 µg/ml
# How it was run: as §1
row,Compound,MIC
1,NC(=O)[C@@H]1CC[C@@H]2CN1C(=O)N2OS(=O)(=O)[O-].[Na+] [AVIBACTAM SODIUM],≤ 0.12 µg/mL

# System: Klebsiella pneumoniae
# Assay: Synergistic antibacterial activity against Klebsiella pneumoniae 440/1360 producing KPC-2 assessed as meropenem MIC at 4 ug/ml by broth microdilution method
# Format: functional
# Settings: dose 4 µg/ml
# How it was run: as §1
row,Compound,MIC
1,NC(=O)[C@@H]1CC[C@@H]2CN1C(=O)N2OS(=O)(=O)[O-].[Na+] [AVIBACTAM SODIUM],≤ 0.12 µg/mL

# System: Klebsiella pneumoniae
# Assay: Synergistic antibacterial activity against Klebsiella pneumoniae 1108/1989 producing KPC-3 assessed as meropenem MIC at 4 ug/ml by broth microdilution method
# Format: functional
# Settings: dose 4 µg/ml
# How it was run: as §1
row,Compound,MIC
1,NC(=O)[C@@H]1CC[C@@H]2CN1C(=O)N2OS(=O)(=O)[O-].[Na+] [AVIBACTAM SODIUM],≤ 0.12 µg/mL

# System: Acinetobacter baumannii
# Assay: Synergistic antibacterial activity against Acinetobacter baumannii PR408 producing OXA-24/40 assessed as cefepime MIC at 4 ug/ml by broth microdilution method
# Format: functional
# Settings: dose 4 µg/ml
row,Compound,MIC
1,NC(=O)[C@@H]1CC[C@@H]2CN1C(=O)N2OS(=O)(=O)[O-].[Na+] [AVIBACTAM SODIUM],> 16 µg/mL

# System: Klebsiella pneumoniae
# Assay: Synergistic antibacterial activity against Klebsiella pneumoniae 1084/1957 producing KPC-3 assessed as meropenem MIC at 4 ug/ml by broth microdilution method
# Format: functional
# Settings: dose 4 µg/ml
# How it was run: as §1
row,Compound,MIC
1,NC(=O)[C@@H]1CC[C@@H]2CN1C(=O)N2OS(=O)(=O)[O-].[Na+] [AVIBACTAM SODIUM],≤ 0.12 µg/mL

# System: Klebsiella pneumoniae
# Assay: Synergistic antibacterial activity against Klebsiella pneumoniae 977/1916 producing KPC-3 assessed as cefepime MIC at 4 ug/ml by broth microdilution method
# Format: functional
# Settings: dose 4 µg/ml
row,Compound,MIC
1,NC(=O)[C@@H]1CC[C@@H]2CN1C(=O)N2OS(=O)(=O)[O-].[Na+] [AVIBACTAM SODIUM],≤ 0.12 µg/mL

# System: Klebsiella pneumoniae
# Assay: Synergistic antibacterial activity against Klebsiella pneumoniae 776/1742 producing KPC-2 assessed as cefepime MIC at 4 ug/ml by broth microdilution method
# Format: functional
# Settings: dose 4 µg/ml
row,Compound,MIC
1,NC(=O)[C@@H]1CC[C@@H]2CN1C(=O)N2OS(=O)(=O)[O-].[Na+] [AVIBACTAM SODIUM],0.5 µg/mL

# System: Klebsiella pneumoniae
# Assay: Synergistic antibacterial activity against Klebsiella pneumoniae 1398/2291 producing KPC-3 assessed as cefepime MIC at 4 ug/ml by broth microdilution method
# Format: functional
# Settings: dose 4 µg/ml
# How it was run: as §1
row,Compound,MIC
1,NC(=O)[C@@H]1CC[C@@H]2CN1C(=O)N2OS(=O)(=O)[O-].[Na+] [AVIBACTAM SODIUM],≤ 0.12 µg/mL

# Target: not listed separately
# Assay: Binding affinity to bacteria ADC-7 assessed as dissociation constant
# Settings: not given
row,Compound,Kd
1,NC(=O)[C@@H]1CC[C@@H]2CN1C(=O)N2OS(=O)(=O)[O-].[Na+] [AVIBACTAM SODIUM],90 nM

# System: Klebsiella pneumoniae
# Assay: Synergistic antibacterial activity against Klebsiella pneumoniae 660/1568 producing KPC-3 assessed as cefepime MIC at 4 ug/ml by broth microdilution method
# Format: functional
# Settings: dose 4 µg/ml
# How it was run: as §1
row,Compound,MIC
1,NC(=O)[C@@H]1CC[C@@H]2CN1C(=O)N2OS(=O)(=O)[O-].[Na+] [AVIBACTAM SODIUM],≤ 0.12 µg/mL
